Results as given in ChEMBL document CHEMBL1139324, “Chemical modification and biological evaluation of new semisynthetic derivatives of 28,29-Didehydronystatin A1 (S44HP), a genetically engineered antifungal polyene macrolide antibiotic” (J Med Chem, 2009).
≈ marks a conversion by molar mass, not a printed value.

Key:
[1] = Toxicity against human erythrocytes assessed as hemolytic activity at 5 ug/ml; assay type: cell-based, Erythrocyte; conditions: read-out: Activity
How it was run: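 Lysis of erythrocytes in defibrinated human blood was measured under buffered conditions with compound at 5 µg/mL. Percent hemolysis is the mean of blood samples from two donors.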

[2] = system: Fusarium oxysporum; assay: Antifungal activity against Fusarium oxysporum VKM F-140 after 48 hrs by broth microdilution method; assay type: functional
How it was run: (§1)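 Susceptibility of filamentous fungi (molds) by broth microdilution per NCCLS M38-A in 96-well microplates. The MIC is read as the lowest inhibitory concentration. It is given as one number when replicate data fully agreed.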

[3] = system: Candida albicans; assay: Antifungal activity against Candida albicans ATCC 10231after 48 hrs by broth microdilution method; assay type: functional; conditions: ATCC 10231, 48 h
[4] = system: Vanrija humicola; assay: Antifungal activity against Cryptococcus humicolus ATCC 9949 after 48 hrs by broth microdilution method; assay type: functional; conditions: ATCC 9949, 48 h
How it was run: (§2)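 Yeast susceptibility by broth microdilution per NCCLS M27-A in 96-well plates. MIC is the lowest concentration inhibiting growth. Where repeat runs fully coincided, a single value is reported.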

[5] = system: Candida albicans; assay: Antifungal activity against Candida albicans ATCC 14053 after 48 hrs by broth microdilution method; assay type: functional; conditions: ATCC 14053, 48 h; how it was run: as §2
[6] = system: Aspergillus niger; assay: Antifungal activity against Aspergillus niger ATCC 16404 after 48 hrs by broth microdilution method; assay type: functional; conditions: ATCC 16404, 48 h; how it was run: as §1
[7] = Toxicity in Candida albicans ATCC 14053 infected iv dosed (C57BL/6xDBA/2)F1 B6D2F1 mouse; assay type: organism-based; conditions: in vivo

C[C@@H]1[C@H](O)[C@@H](C)/C=C/C=C/C=C/C=C/C=C/C=C/C=C/[C@H](O[C@H]2O[C@@H](C)[C@H](O)[C@@H](N)[C@H]2O)C[C@@H]2O[C@](O)(C[C@@H](O)[C@H](O)CC[C@@H](O)C[C@@H](O)C[C@@H](O)CC(=O)O[C@H]1C)C[C@H](O)[C@H]2C(=O)N1CCN(CCO)CC1
hemolysis at 5 ug/ml [1]: 2%
MIC [2]: 4 µg/mL (≈ 3.86 µM)
MIC50 [3]: 0.13 µg/mL (≈ 0.125 µM)
MIC90 [3]: 0.52 µg/mL (≈ 0.502 µM)
MIC [4]: 2 µg/mL (≈ 1.93 µM)
MIC [5]: 1 µg/mL (≈ 0.965 µM)
MIC [6]: 2 µg/mL (≈ 1.93 µM)

C[C@@H]1[C@H](O)[C@@H](C)/C=C/C=C/C=C/C=C/C=C/C=C/C=C/[C@H](O[C@H]2O[C@@H](C)[C@H](O)[C@@H](N)[C@H]2O)C[C@@H]2O[C@](O)(C[C@@H](O)[C@H](O)CC[C@@H](O)C[C@@H](O)C[C@@H](O)CC(=O)O[C@H]1C)C[C@H](O)[C@H]2C(=O)O
hemolysis at 5 ug/ml [1]: 41%
MIC [2]: 4 µg/mL (≈ 4.33 µM)
MIC50 [3]: 0.12 µg/mL (≈ 0.13 µM)
MIC90 [3]: 0.4 µg/mL (≈ 0.433 µM)
LD50 [7]: 2.2 mg/kg
MTD [7]: 0.64 mg/kg
MIC [4]: 1 µg/mL (≈ 1.08 µM)
MIC [5]: 1 µg/mL (≈ 1.08 µM)
MIC [6]: 1 µg/mL (≈ 1.08 µM)

C[C@@H]1[C@H](O)[C@@H](C)/C=C/C=C/C=C/C=C/C=C/C=C/C=C/[C@H](O[C@H]2O[C@@H](C)[C@H](O)[C@@H](N)[C@H]2O)C[C@@H]2O[C@](O)(C[C@@H](O)[C@H](O)CC[C@@H](O)C[C@@H](O)C[C@@H](O)CC(=O)O[C@H]1C)C[C@H](O)[C@H]2C(=O)NCCCN(C)C
hemolysis at 5 ug/ml [1]: 2%
MIC [2]: 2 µg/mL (≈ 1.98 µM)
MIC50 [3]: 0.08 µg/mL (≈ 0.0793 µM)
MIC90 [3]: 0.3 µg/mL (≈ 0.298 µM)
LD50 [7]: 16.4 mg/kg
MTD [7]: 11.9 mg/kg
MIC [4]: 1 µg/mL (≈ 0.992 µM)
MIC [5]: 1 µg/mL (≈ 0.992 µM)
MIC [6]: 2 µg/mL (≈ 1.98 µM)

C[C@@H]1[C@H](O)[C@@H](C)/C=C/C=C/C=C/C=C/C=C/C=C/C=C/[C@H](O[C@H]2O[C@@H](C)[C@H](O)[C@@H](N(CCCN)CCCN)[C@H]2O)C[C@@H]2O[C@](O)(C[C@@H](O)[C@H](O)CC[C@@H](O)C[C@@H](O)C[C@@H](O)CC(=O)O[C@H]1C)C[C@H](O)[C@H]2C(=O)O
hemolysis at 5 ug/ml [1]: 15%
MIC [2]: 1 µg/mL (≈ 0.963 µM)
MIC50 [3]: 0.04 µg/mL (≈ 0.0385 µM)
MIC90 [3]: 0.13 µg/mL (≈ 0.125 µM)
MIC [4]: 1 µg/mL (≈ 0.963 µM)
MIC [5]: 1 µg/mL (≈ 0.963 µM)
MIC [6]: 1 µg/mL (≈ 0.963 µM)

C[C@@H]1[C@H](O)[C@@H](C)/C=C/C=C/C=C/C=C/C=C/C=C/C=C/[C@H](O[C@@H]2O[C@H](C)[C@@H](O)[C@H](N)[C@@H]2O)C[C@@H]2O[C@](O)(C[C@@H](O)C[C@@H](O)[C@H](O)CC[C@@H](O)C[C@@H](O)CC(=O)O[C@H]1C)C[C@H](O)[C@H]2C(=O)O [AMPHOTERICIN B]
hemolysis at 5 ug/ml [1]: 30%
MIC [2]: 4 µg/mL (≈ 4.33 µM)
MIC50 [3]: 0.11 µg/mL (≈ 0.119 µM)
MIC90 [3]: 0.36 µg/mL (≈ 0.39 µM)
LD50 [7]: 2.8 mg/kg
MTD [7]: 2.01 mg/kg
MIC [4]: 1 µg/mL (≈ 1.08 µM)
MIC [5]: 1 µg/mL (≈ 1.08 µM)
MIC [6]: 1 µg/mL (≈ 1.08 µM)
